Columns and labels:
[1] = Protein binding in rat brain homogenates; format: in vitro ADME; conditions: brain homogenate
P-gp (MDR1) = P-gp (MDR1) (Homo sapiens, UniProt P08183); test: Permeability in MDR1-MDCK cells; format: in vitro ADME; conditions: dog (MDCK cells), human MDR1 expressed
Rat IV PK = format: in vivo
Procedure, shortened: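 Rats received test compound iv at 0.2 mg/kg as a solution in 9% EtOH, 38% PEG 400 and 53% DMSO (1 mg/mL dosing solution), n=2. Plasma time course gave half-life, plasma clearance and volume of distribution at steady state.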

[2] = test system: panel of 68 clinically relevant GPCRs, ion channels, kinases, and transporters; test: Radioligand binding assay panel; conditions: 10 μM; significant = more than 50% inhibition of radioligand binding
P-gp = test: Mouse IP tissue distribution with P-gp inhibitor 109 pretreatment; format: in vivo; conditions: mouse, brain, ip, with 109 (elacridar), 20 mg/kg, dosed 1 h before compound 58
Procedure, shortened: (§1)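 Mice were pretreated with the P-gp inhibitor elacridar at 20 mg/kg 1 h before the test compound. Test compound was given ip at 30 mg/kg as a fine homogeneous suspension in 10% Tween-80 in water (n=2). Brain and plasma were sampled 15 min after dosing. Kp = total brain/total plasma; Kp,uu = (brain fu × total brain)/(plasma fu × total plasma).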

[3] = as above; format: in vivo
Procedure, shortened: as §1

human M1 = biological target: T1, human M1 (Homo sapiens, UniProt P11229); test: Human M1 functional assay; format: cell-based; conditions: up to the highest concentration tested (30 μM)
T1 sequence (P11229 1-460): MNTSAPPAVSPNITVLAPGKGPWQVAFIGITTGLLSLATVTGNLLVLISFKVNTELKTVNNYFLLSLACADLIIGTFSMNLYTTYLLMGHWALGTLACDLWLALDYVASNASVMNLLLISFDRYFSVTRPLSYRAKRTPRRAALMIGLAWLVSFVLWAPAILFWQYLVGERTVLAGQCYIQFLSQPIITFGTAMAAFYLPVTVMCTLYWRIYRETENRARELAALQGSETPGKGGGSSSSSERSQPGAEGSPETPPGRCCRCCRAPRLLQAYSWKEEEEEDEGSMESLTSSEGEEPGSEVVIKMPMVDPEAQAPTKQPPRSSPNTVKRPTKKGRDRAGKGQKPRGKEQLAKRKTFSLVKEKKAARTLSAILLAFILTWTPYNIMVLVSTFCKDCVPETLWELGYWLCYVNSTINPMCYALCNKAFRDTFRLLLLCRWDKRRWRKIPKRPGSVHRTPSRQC

[4] = Mouse IP tissue distribution; format: in vivo
Procedure, shortened: (§2)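 Single time point tissue distribution in mice or rats (n=2). Test compound was given ip at 30 mg/kg as a fine homogeneous suspension in 10% Tween-80 in water. Brain and plasma concentrations were taken 15 min after dosing. Kp = total brain/total plasma; Kp,uu = unbound brain (brain fu × total brain)/unbound plasma (plasma fu × total plasma).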

[5] = Intrinsic clearance in rat liver microsomes, predicted hepatic clearance; format: in vitro ADME
Procedure, shortened: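 Test compound was incubated with rat liver microsomes to give intrinsic clearance (CLint), which was converted to predicted hepatic clearance. Compounds were binned against hepatic blood flow: low (<1/3), moderate (1/3 to 2/3) or high (>2/3).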

[6] = Rat iv cassette PK tissue distribution; format: in vivo; conditions: 0.2 mg/kg
Procedure, shortened: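 Cassette dosing in rats: iv at 0.2 mg/kg per compound, as a solution in 8% EtOH, 30% PEG 400 and 62% DMSO (2 mg/mL total), n=2. Single time point brain and plasma sampling at 15 min after dose. Kp = total brain/total plasma; Kp,uu = (brain fu × total brain)/(plasma fu × total plasma).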

[7] = Mouse plasma protein binding; format: in vitro ADME
rat mGlu2 = rat mGlu2 (Rattus norvegicus, UniProt P31421); test: Calcium mobilization mGlu2 assay; format: cell-based; conditions: for IC50: average of n ≥ 3
Procedure, shortened: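 Fluorescence calcium-mobilization read-out in a cell line stably co-expressing rat mGlu2 and the promiscuous G-protein Gα15. Test compound was applied up to 30 μM, and NAM activity was measured as inhibition of the glutamate response. Values are the average of n=3. LLE = pIC50 − cLogP, with cLogP calculated by software.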

[8] = Rat IP tissue distribution; format: in vivo
Procedure, shortened: as §2

[9] = test system: other members of the mGlu family; test: Fold-shift selectivity experiments versus other mGlus; format: cell-based; conditions: effect of 10 μM compound on orthosteric agonist CRC
[10] = Protein binding in mouse brain homogenates; format: in vitro ADME; conditions: brain homogenate
[11] = Rat plasma protein binding; format: in vitro ADME
[12] = mouse ip 30 mg/kg, 15 min after dose, 109 dosed 1 h prior at 20 mg/kg
[13] = mouse ip 30 mg/kg, 15 min after dose
[14] = rat ip 30 mg/kg, 15 min after dose

Chain of P-gp (MDR1) (P08183 whole entry): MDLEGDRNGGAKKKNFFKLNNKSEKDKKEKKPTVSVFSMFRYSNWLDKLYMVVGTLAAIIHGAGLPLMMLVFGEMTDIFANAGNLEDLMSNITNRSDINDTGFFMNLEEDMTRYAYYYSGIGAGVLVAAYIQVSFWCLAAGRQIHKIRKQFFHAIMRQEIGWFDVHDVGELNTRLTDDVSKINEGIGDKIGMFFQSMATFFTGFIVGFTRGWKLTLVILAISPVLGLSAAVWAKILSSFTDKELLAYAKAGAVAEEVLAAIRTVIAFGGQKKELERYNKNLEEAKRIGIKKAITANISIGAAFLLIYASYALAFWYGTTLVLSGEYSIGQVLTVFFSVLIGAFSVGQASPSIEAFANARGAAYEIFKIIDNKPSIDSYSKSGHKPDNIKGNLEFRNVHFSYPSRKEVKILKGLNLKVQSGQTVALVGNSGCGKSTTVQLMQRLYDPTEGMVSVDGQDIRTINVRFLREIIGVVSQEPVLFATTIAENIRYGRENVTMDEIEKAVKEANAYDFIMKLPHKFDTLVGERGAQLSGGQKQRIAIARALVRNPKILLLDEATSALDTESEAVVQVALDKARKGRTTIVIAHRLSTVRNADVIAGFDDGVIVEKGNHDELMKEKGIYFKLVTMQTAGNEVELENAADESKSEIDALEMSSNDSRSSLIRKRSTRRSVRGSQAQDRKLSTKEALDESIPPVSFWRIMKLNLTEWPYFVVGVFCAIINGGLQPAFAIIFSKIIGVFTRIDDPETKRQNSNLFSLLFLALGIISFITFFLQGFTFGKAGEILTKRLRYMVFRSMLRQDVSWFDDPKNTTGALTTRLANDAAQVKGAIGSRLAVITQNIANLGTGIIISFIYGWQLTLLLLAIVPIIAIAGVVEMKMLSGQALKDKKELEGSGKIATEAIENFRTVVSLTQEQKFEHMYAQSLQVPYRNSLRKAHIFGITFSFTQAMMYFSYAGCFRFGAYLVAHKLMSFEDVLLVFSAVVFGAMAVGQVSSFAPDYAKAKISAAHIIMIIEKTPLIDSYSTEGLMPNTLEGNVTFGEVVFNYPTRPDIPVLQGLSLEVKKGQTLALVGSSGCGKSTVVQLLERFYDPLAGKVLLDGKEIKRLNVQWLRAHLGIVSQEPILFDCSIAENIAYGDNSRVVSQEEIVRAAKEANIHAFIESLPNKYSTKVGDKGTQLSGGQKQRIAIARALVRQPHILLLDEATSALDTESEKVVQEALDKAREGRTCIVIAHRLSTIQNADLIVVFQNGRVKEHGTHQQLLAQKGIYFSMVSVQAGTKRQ
Chain of rat mGlu2 (P31421 19-872): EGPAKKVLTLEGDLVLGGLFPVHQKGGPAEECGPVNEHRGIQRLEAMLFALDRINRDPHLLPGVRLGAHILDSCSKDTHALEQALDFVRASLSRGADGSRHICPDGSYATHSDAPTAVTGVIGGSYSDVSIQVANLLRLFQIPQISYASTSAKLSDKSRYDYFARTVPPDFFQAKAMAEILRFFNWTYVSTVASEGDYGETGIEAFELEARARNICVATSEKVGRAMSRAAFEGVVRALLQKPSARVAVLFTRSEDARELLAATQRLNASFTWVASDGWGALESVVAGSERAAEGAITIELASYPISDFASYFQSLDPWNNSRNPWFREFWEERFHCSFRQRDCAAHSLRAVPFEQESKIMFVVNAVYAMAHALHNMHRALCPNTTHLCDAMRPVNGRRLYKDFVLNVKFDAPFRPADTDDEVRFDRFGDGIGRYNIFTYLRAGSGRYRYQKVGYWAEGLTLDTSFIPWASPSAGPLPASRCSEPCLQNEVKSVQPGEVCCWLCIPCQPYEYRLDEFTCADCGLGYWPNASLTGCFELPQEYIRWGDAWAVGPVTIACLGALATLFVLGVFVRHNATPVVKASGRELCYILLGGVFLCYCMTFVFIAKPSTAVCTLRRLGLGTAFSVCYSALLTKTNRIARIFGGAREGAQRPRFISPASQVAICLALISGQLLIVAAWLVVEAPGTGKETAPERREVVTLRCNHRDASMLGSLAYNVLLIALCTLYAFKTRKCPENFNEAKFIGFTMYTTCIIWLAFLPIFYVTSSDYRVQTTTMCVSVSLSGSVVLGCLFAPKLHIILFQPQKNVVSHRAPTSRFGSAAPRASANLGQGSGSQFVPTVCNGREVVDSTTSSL

**Q.** With `C[C@@H]1CN(Cc2ccc3c(c2)c(=O)c(C(N)=O)cn3-c2ccc(F)cc2)C[C@H](C)O1` [Compound 58, 6-((cis-2,6-Dimethylmorpholino)methyl)-1-(4-fluorophenyl)-4-oxo-1,4-dihydroquinoline-3-carboxamide] as the compound, how does the fraction unbound [1] read?
**A.** 0.191

**Q.** What about the fraction unbound ([1]; mouse) of the same compound?
**A.** 0.25 to 0.3

**Q.** What about the Papp A→B (P-gp (MDR1)) of the same compound?
**A.** 1.54 ×10⁻⁶ cm/s

**Q.** And the Papp B→A (P-gp (MDR1))?
**A.** 79.7 ×10⁻⁶ cm/s

**Q.** What about the efflux ratio (P-gp (MDR1)) of the same compound?
**A.** 52

**Q.** And the “clearance in vivo” value (Rat IV PK; rat iv time course study)?
**A.** high clearance

**Q.** And the Vd (Rat IV PK; rat, plasma, iv, 0.2 mg/kg)?
**A.** 13.3 L/kg

**Q.** What about the clearance (Rat IV PK; rat, plasma, iv, 0.2 mg/kg) of the same compound?
**A.** 75.8 mL/min/kg

**Q.** And the half-life (Rat IV PK; rat, plasma, iv, 0.2 mg/kg, half-life, rat iv time course study)?
**A.** ~120 min

**Q.** And the half-life (Rat IV PK; rat, plasma, iv, 0.2 mg/kg, t1/2, rat iv 0.2 mg/kg)?
**A.** 141 min

**Q.** And the “ancillary pharmacology, radioligand binding panel responses” value [2]?
**A.** no significant responses

**Q.** What about the Kp at 15 min (P-gp) of the same compound?
**A.** 2.1

**Q.** And the Kp uu at 15 min (P-gp)?
**A.** 1.7

**Q.** And the “unbound brain exposure relative to mGlu2 IC50” value ([3]; 30 mg/kg ip with P-gp inhibitor pretreatment)?
**A.** more than 5 fold

**Q.** And the “increase of exposure in the brain after pretreatment with 109 (elacridar)” value ([3]; mouse ip 30 mg/kg)?
**A.** more than 6 fold

**Q.** What about the brain concentration [3, 12] of the same compound?
**A.** 4580 nm

**Q.** What about the plasma concentration [3, 12] of the same compound?
**A.** 2160 nm

**Q.** And the “human M1 activity” value (human M1)?
**A.** no activity

**Q.** And the brain concentration [4, 13]?
**A.** 716 nm

**Q.** And the plasma concentration [4, 13]?
**A.** 1820 nm

**Q.** And the Kp at 0.25 h ([4]; mouse, brain, ip, 30 mg/kg)?
**A.** 0.39

**Q.** What about the Kp uu at 0.25 h ([4]; mouse, brain, ip, 30 mg/kg) of the same compound?
**A.** 0.32

**Q.** What about the concentration at 15 min ([4]; mouse, brain, ip, 30 mg/kg, brain concentration, mouse ip 30 mg/kg) of the same compound?
**A.** 716 nM

**Q.** And the concentration at 15 min ([4]; mouse, brain, ip, 30 mg/kg, unbound brain concentration, mouse ip 30 mg/kg)?
**A.** 184 nM

**Q.** What about the “predicted hepatic clearance group” value ([5]; binned from CLint in rat liver microsomes) of the same compound?
**A.** low–moderate

**Q.** And the “rat CLhep” value ([5]; predicted hepatic clearance based on CLint in rat liver microsomes)?
**A.** 24.5 mL/min/kg

**Q.** And the Kp at 0.25 h ([6]; brain)?
**A.** 0.32

**Q.** And the Kp uu at 0.25 h ([6]; brain)?
**A.** 0.23

**Q.** And the concentration at 15 min ([6]; brain)?
**A.** 18 nM

**Q.** What about the concentration at 15 min ([6]; plasma) of the same compound?
**A.** 56.9 nM

**Q.** What about the fraction unbound [7] of the same compound?
**A.** 0.315

**Q.** And the LLE (rat mGlu2; LLE = pIC50 – cLogP)?
**A.** 3.59

**Q.** What about the “% Glu max ± SEM” value (rat mGlu2; amplitude of response in presence of 30 μM test compound as percentage of maximal response (100 μM glutamate)) of the same compound?
**A.** 1.48 ± 0.29%

**Q.** And the IC50 (rat mGlu2; mGlu2 IC50, calcium mobilization)?
**A.** 207 nM

**Q.** And the IC50 (rat mGlu2; mGlu2 pIC50 ± SEM, calcium mobilization)?
**A.** 204 nM

**Q.** And the brain concentration [8, 14]?
**A.** 760 nM

**Q.** What about the plasma concentration [8, 14] of the same compound?
**A.** 3.9 µM

**Q.** What about the Kp at 0.25 h ([8]; rat, brain, ip, 30 mg/kg) of the same compound?
**A.** 0.2

**Q.** What about the Kp uu at 0.25 h ([8]; rat, brain, ip, 30 mg/kg) of the same compound?
**A.** 0.12

**Q.** What about the concentration at 15 min ([8]; rat, brain, ip, 30 mg/kg, unbound brain concentration, rat ip 30 mg/kg) of the same compound?
**A.** 145 nM

**Q.** And the “activity at the other mGlus” value [9]?
**A.** no activity

**Q.** What about the fraction unbound [10] of the same compound?
**A.** 0.257

**Q.** What about the “unbound in rat plasma” value [11] of the same compound?
**A.** approximately 30%

**Q.** And the fraction unbound ([11]; rat, plasma)?
**A.** 0.306
